Source: article PMC10281356 (Drug Delivery, 2023)

How the values were obtained:
HepG2 cells = assay: MTT cytotoxicity assay on HepG2 cells; format: cell-based, human; conditions: peptide alone at 50 and 25 μg/mL, 24 h, n = 3
Outline: (§1)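 Peptide vectors, PEGylated or not, were added alone at a series of concentrations to A549 or HepG2 cells, followed by MTT read-out. Viability (%) was calculated from absorbance of treated cells relative to untreated cells. Data given as mean ± SEM (n = 3) and compared by one-way ANOVA with Tukey's post-hoc test.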

A549 cells = assay: MTT cytotoxicity assay on A549 cells; format: cell-based, human; conditions: peptide alone at 50 and 25 μg/mL, 24 h, n = 3
Outline: as §1

EGFP and luciferase mRNA = assay: Gel retardation assay, vector-mRNA binding; conditions: agarose gel electrophoresis
Outline: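 Test compounds (peptide vectors, with or without PEG) mixed with EGFP or luciferase mRNA at 0.5:1 to 15:1 (w/w) to form self-assemblies. Run on agarose gel in 1× TAE at 140 V for 40 min. Stained with GelRed and imaged under UV. Unbound mRNA served as control. Complete binding was taken as loss of the free mRNA band.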

mRNA affinity compared with non-PEGylated LA peptide (EGFP and luciferase mRNA): comparable
Substance: (PEG24)-KKALLAHALHLLA LLALHLAHALKKA-NH2 [PEG24LA, PEG24-LAH4-L1]
cytotoxicity of peptide compared with non-PEGylated LA peptide (HepG2 cells): significantly lower | cytotoxicity of peptide compared with non-PEGylated LA peptide (A549 cells): significantly lower
